Data reported in ChEMBL document CHEMBL1129041, “Design of orally active dual inhibitors of neutral endopeptidase and angiotensin-converting enzyme with long duration of action” (J Med Chem, 1996).

Biological target: T1, Neprilysin (Mus musculus) (UniProt Q61391)
T1 sequence (whole entry): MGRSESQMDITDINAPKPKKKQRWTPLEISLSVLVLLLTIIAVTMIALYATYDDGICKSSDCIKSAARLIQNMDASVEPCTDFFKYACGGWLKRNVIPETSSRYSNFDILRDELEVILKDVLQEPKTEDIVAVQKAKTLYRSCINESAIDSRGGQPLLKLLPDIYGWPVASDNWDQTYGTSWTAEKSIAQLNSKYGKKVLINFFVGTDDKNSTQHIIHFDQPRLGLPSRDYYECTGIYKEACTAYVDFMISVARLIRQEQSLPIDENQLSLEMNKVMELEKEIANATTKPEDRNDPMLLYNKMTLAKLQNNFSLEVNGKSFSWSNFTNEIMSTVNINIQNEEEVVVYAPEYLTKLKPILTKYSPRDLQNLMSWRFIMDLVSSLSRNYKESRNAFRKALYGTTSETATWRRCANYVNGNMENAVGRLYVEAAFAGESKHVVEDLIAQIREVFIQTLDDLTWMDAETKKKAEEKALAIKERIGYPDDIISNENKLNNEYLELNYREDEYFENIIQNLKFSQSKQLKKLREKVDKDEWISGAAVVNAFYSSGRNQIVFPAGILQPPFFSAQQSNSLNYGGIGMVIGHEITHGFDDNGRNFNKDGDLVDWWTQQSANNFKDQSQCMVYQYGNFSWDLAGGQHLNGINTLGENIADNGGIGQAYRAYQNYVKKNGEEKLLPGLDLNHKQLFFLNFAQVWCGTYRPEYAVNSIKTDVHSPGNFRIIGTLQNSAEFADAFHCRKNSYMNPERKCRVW
Test: In vivo percent inhibition activity against kidney Neutral endopeptidase 2 hr after oral administration of a dose of 2.6 x 10e-5 mol/kg
Type: organism-based
In short: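 Mice given a single oral dose in 10% ethanol/10% cremophor/80% water; kidneys taken 2 h later and homogenized at 4 °C in 50 mM Tris-HCl pH 7.4. Membrane fraction (100000g) preincubated 5 min at 25 °C with bestatin and captopril, then incubated 10 min with [3H]-D-Ala2-Leu-enkephalin (2 × 10^-8 M). [3H]Tyr-D-Ala-Gly counted; blanks contained 10^-5 M retrothiorphan.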

Cc1ccccc1C1CC[C@@H](C(=O)O)N1C(=O)CNC(=O)[C@@H](S)Cc1ccc(O)cc1 (single isomer, unassigned)
inhibition: 44%
